Measured values as given in ChEMBL document CHEMBL1153568, “Synthesis and anticonvulsant activity of N-(2-hydroxyethyl) cinnamamide derivatives” (Eur J Med Chem, 2009).
Calls of active or inactive are those of the source.

Tests used:
[1] = tested on: Mus musculus; test: Anticonvulsant activity in Kunming mouse assessed as protection against maximal electroshock-induced seizures at 30 mg/kg, ip after 30 mins; type: functional, organism-based; parameters: dose 30 mg/kg
Summary of the method: (§1)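 Maximal electroshock test in mice, five per group, dosed i.p. with suspension in 1:19 DMSO/saline plus 0.5% methylcellulose; seizures evoked at 0.5 h or 4 h after dosing. Protection defined as abolition of hind leg tonic maximal extension; scored as number protected/number tested.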

[2] = tested on: Mus musculus; test: Anticonvulsant activity against subcutaneous pentylenetetrazole-induced seizures in Kunming mouse assessed as tonic seizures of at 50 mg/kg, ip after 0.5 hrs; type: functional
Summary of the method: (§2)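 Test agent given i.p. (suspension in 1:19 DMSO/saline, 0.5% methylcellulose); 30 min later PTZ 85 mg/kg in saline given sc. Animals kept in individual cages, watched 30 min; clonic seizures, tonic seizures and deaths counted, expressed as percent.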

[3] = tested on: Mus musculus; test: Anticonvulsant activity in ip dosed Kunming mouse assessed as protection against maximal electroshock-induced seizures; type: functional
Summary of the method: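 Phase II quantification: mice (ten per dose) dosed i.p. with compound suspended in 1:19 DMSO/saline, 0.5% methylcellulose; MES given 30 min later, protection being abolition of hind leg tonic extension. ED50, dose protecting 50% of animals, reported with 95% confidence limits.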

[4] = Neurotoxicity in ip dosed Kunming mouse by rotarod test; type: toxicity, organism-based; details: in vivo
[5] = tested on: Mus musculus; test: Protective index, ratio of TD50 for neurotoxicity to ED50 for anticonvulsant activity in ip dosed Kunming mouse; type: functional
[6] = tested on: Mus musculus; test: Toxicity in Kunming mouse assessed as thiosemicarbazide-induced lethality at 50 mg/kg, ip after 2.5 hrs; type: organism-based; parameters: dose 50 mg/kg, route intraperitoneal; details: in vivo
[7] = tested on: Mus musculus; test: Anticonvulsant activity against 3-mercaptopropionic acid-induced seizures in Kunming mouse assessed as tonic seizures of at 50 mg/kg, ip after 0.5 hrs; type: functional; details: route intraperitoneal
Summary of the method: (§3)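 Mice given test agent i.p. as suspension in 1:19 DMSO/saline with 0.5% methylcellulose; 30 min later 60 mg/kg 3-mercaptopropionic acid in saline injected sc. Latency and duration of convulsions, latency and percentage lethality recorded over 1 h after convulsant; clonic and tonic seizure incidence reported as percent of animals.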

[8] = tested on: Mus musculus; test: Anticonvulsant activity against subcutaneous pentylenetetrazole-induced seizures in Kunming mouse assessed as clonic seizures of at 50 mg/kg, ip after 0.5 hrs; type: functional; summary of the method: as §2
[9] = tested on: Mus musculus; test: Anticonvulsant activity against thiosemicarbazide-induced seizures in Kunming mouse assessed as clonic seizures of at 50 mg/kg, ip after 2.5 hrs; type: functional; details: route intraperitoneal
[10] = tested on: Mus musculus; test: Anticonvulsant activity against 3-mercaptopropionic acid-induced seizures in Kunming mouse assessed as clonic seizures of at 50 mg/kg, ip after 0.5 hrs; type: functional; details: route intraperitoneal; summary of the method: as §3
[11] = tested on: Mus musculus; test: Anticonvulsant activity in Kunming mouse assessed as protection against maximal electroshock-induced seizures at 30 mg/kg, ip after 4 hrs; type: functional, organism-based; parameters: dose 30 mg/kg; summary of the method: as §1
[12] = tested on: Mus musculus; test: Anticonvulsant activity against thiosemicarbazide-induced seizures in Kunming mouse assessed as tonic seizures of at 50 mg/kg, ip after 2.5 hrs; type: functional; details: route intraperitoneal
[13] = tested on: Mus musculus; test: Toxicity in Kunming mouse assessed as subcutaneous pentylenetetrazole-induced lethality at 50 mg/kg, ip after 0.5 hrs; type: organism-based; parameters: dose 50 mg/kg; details: in vivo, sc
Summary of the method: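 Test article at 50 mg/kg i.p. in 1:19 (vol/vol) DMSO/saline with 0.5% methylcellulose. After 30 min, pentylenetetrazole at 85 mg/kg in saline was given sc. Animals were caged individually and watched for 30 min, with clonic and tonic seizures and deaths counted.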

[14] = tested on: Mus musculus; test: Toxicity in Kunming mouse assessed as 3-mercaptopropionic acid-induced lethality at 50 mg/kg, ip after 0.5 hrs; type: organism-based; parameters: dose 50 mg/kg, route intraperitoneal; details: in vivo
Summary of the method: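 Compound given i.p. at 50 mg/kg as a suspension in 1:19 (vol/vol) DMSO/saline (0.9% NaCl) with 0.5% methylcellulose. At 30 min, 3-mercaptopropionic acid at 60 mg/kg in saline was injected sc. Convulsion latency and duration, and the latency and percentage of lethality, were recorded over the following 1 h.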

[15] = tested on: Mus musculus; test: Anticonvulsant activity against isoniazid-induced seizures in Kunming mouse assessed as tonic seizures of at 50 mg/kg, ip after 0.5 hrs; type: functional; details: route intraperitoneal
Summary of the method: (§4)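 Compounds suspended in 1:19 DMSO/saline containing 0.5% methylcellulose and given i.p.; after 30 min mice received isoniazid 250 mg/kg i.p., a dose convulsing 100% of animals. Each mouse housed singly and observed 1 h; percent of animals with clonic and tonic seizures, and lethality, recorded.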

[16] = tested on: Mus musculus; test: Toxicity in Kunming mouse assessed as isoniazid-induced lethality at 50 mg/kg, ip after 0.5 hrs; type: organism-based; parameters: dose 50 mg/kg, route intraperitoneal; details: in vivo
Summary of the method: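 Mice were dosed i.p. at 50 mg/kg with a suspension in 1:19 (vol/vol) DMSO/saline containing 0.5% methylcellulose. Isoniazid (250 mg/kg, i.p.) was given 30 min later. Mice were then housed singly and observed for 1 h, scoring clonic seizures, tonic seizures and deaths.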

[17] = tested on: Mus musculus; test: Anticonvulsant activity against isoniazid-induced seizures in Kunming mouse assessed as clonic seizures of at 50 mg/kg, ip after 0.5 hrs; type: functional; details: route intraperitoneal; summary of the method: as §4
[18] = tested on: Mus musculus; test: Anticonvulsant activity in Kunming mouse assessed as protection against maximal electroshock-induced seizures at 100 mg/kg, ip after 30 mins; type: functional, organism-based; parameters: dose 100 mg/kg; summary of the method: as §1
[19] = tested on: Mus musculus; test: Anticonvulsant activity in Kunming mouse assessed as protection against maximal electroshock-induced seizures at 100 mg/kg, ip after 4 hrs; type: functional, organism-based; parameters: dose 100 mg/kg; summary of the method: as §1
[20] = tested on: Mus musculus; test: Anticonvulsant activity in Kunming mouse assessed as protection against maximal electroshock-induced seizures at 300 mg/kg, ip after 4 hrs; type: functional, organism-based; parameters: dose 300 mg/kg; summary of the method: as §1

Compound: O=C(/C=C/c1cccc(F)c1)NCCO
- Activity [1]: Active
- Activity [2]: 40%
- ED50 [3]: 17 mg/kg
- TD50 [4]: 211 mg/kg
- Ratio TD50/ED50 [5]: 12.4
- Activity [6]: 40%
- Activity [7]: 30%
- Activity [8]: 100%
- Activity [9]: 100%
- Activity [10]: 100%
- Activity [11]: inactive
- Activity [12]: 50%
- Activity [13]: 20%
- Activity [14]: 50%

Compound: O=C(/C=C/c1ccccc1)NCCO [IDROCILAMIDE]
- Activity [15]: 70%
- Activity [16]: 20%
- Activity [2]: 20%
- Activity [17]: 100%
- ED50 [3]: 17.7 mg/kg
- TD50 [4]: 155 mg/kg
- Ratio TD50/ED50 [5]: 8.8
- Activity [6]: 30%
- Activity [7]: 10%
- Activity [8]: 100%
- Activity [9]: 100%
- Activity [10]: 100%
- Activity [11]: inactive
- Activity [12]: 40%
- Activity [13]: 10%
- Activity [14]: 10%

Compound: O=C(/C=C/c1ccc(F)cc1)NCCO
- ED50 [3]: 45.6 mg/kg
- TD50 [4]: 98.3 mg/kg
- Ratio TD50/ED50 [5]: 2.2
- Activity [18]: Active
- Activity [19]: inactive

Compound: O=C(/C=C/c1ccc(Br)cc1)NCCO
- ED50 [3]: 76 mg/kg
- TD50 [4]: 98.3 mg/kg
- Ratio TD50/ED50 [5]: 1.3
- Activity [19]: inactive

Compound: O=C(Cc1ccccc1)NCCO
- Activity [20]: inactive

Compound: O=C(/C=C/c1ccccc1Cl)NCCO
- ED50 [3]: 59 mg/kg
- TD50 [4]: 152 mg/kg
- Ratio TD50/ED50 [5]: 2.6
- Activity [18]: Active
- Activity [19]: inactive

Compound: O=C(/C=C/c1ccc(Cl)cc1)NCCO
- ED50 [3]: 73.4 mg/kg
- TD50 [4]: 98.4 mg/kg
- Ratio TD50/ED50 [5]: 1.3
- Activity [19]: inactive

Compound: O=C(/C=C/c1ccc(Cl)cc1Cl)NCCO
- Activity [20]: inactive

Compound: O=C(/C=C/c1ccccc1F)NCCO
- ED50 [3]: 35.3 mg/kg
- TD50 [4]: 219 mg/kg
- Ratio TD50/ED50 [5]: 6.2
- Activity [11]: inactive

Compound: CN(C)c1ccc(/C=C/C(=O)NCCO)cc1
- ED50 [3]: 66.1 mg/kg
- TD50 [4]: 304 mg/kg
- Ratio TD50/ED50 [5]: 4.6
- Activity [19]: inactive

Compound: COc1ccc(/C=C/C(=O)NCCO)cc1
- Activity [19]: inactive

Compound: Cc1ccc(/C=C/C(=O)NCCO)cc1
- Activity [19]: inactive

Compound: O=C(NCCO)c1ccccc1
- Activity [20]: inactive

Compound: O=C(/C=C/c1ccc2c(c1)OCO2)NCCO
- ED50 [3]: 32.4 mg/kg
- TD50 [4]: 105 mg/kg
- Ratio TD50/ED50 [5]: 3.3
- Activity [11]: inactive

Compound: O=C(CCc1ccccc1)NCCO
- Activity [20]: inactive

Compound: O=C(/C=C/c1ccccc1Br)NCCO
- ED50 [3]: 68.2 mg/kg
- TD50 [4]: 228 mg/kg
- Ratio TD50/ED50 [5]: 3.3
- Activity [19]: inactive

Compound: O=C(/C=C/c1cccc(Cl)c1)NCCO
- Activity [16]: 20%
- ED50 [3]: 25 mg/kg
- TD50 [4]: 127 mg/kg
- Ratio TD50/ED50 [5]: 5.1
- Activity [11]: inactive

Compound: NC(=O)N1c2ccccc2C=Cc2ccccc21 [CARBAMAZEPINE]
- Activity [15]: 0%
- Activity [16]: 0%
- Activity [2]: 0%
- Activity [17]: 50%
- ED50 [3]: 8.8 mg/kg
- Activity [6]: 20%
- Activity [7]: 0%
- Activity [8]: 100%
- Activity [9]: 100%
- Activity [10]: 100%
- Activity [12]: 0%
- Activity [13]: 10%
